Experiments:
[1] = target: Xanthine dehydrogenase/oxidase (Rattus norvegicus, UniProt P22985); experiment: Inhibition of rat liver xanthine oxidase by spectrophotometry
Method in brief: (§1)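 Enzyme source: for line 2, supernatant of centrifuged rat liver homogenate stored at −80 °C; for line 1, commercial microbial XO run the same way. Mix of 50 mM potassium phosphate pH 7.5, 0.3 mM EDTA and enzyme. Reaction started with xanthine substrate plus test compound. Uric acid read at 292 nm at 10 min intervals, ambient temperature. % inhibition versus control without compound; triplicates. Protein by Lowry, BSA standard.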

[2] = Inhibition of microbial xanthine oxidase by spectrophotometry
Method in brief: as §1, with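 “compound.” for “compound. Uric acid read at 292 nm at 10 min intervals, ambient temperature. % inhibition versus control without compound; triplicates.”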

[3] = target: Xanthine dehydrogenase/oxidase (Bos taurus, UniProt P80457); experiment: Inhibition of bovine milk xanthine oxidase by spectrophotometry
Xanthine dehydrogenase/oxidase (Bos taurus, UniProt P80457), sequence (P80457 whole entry): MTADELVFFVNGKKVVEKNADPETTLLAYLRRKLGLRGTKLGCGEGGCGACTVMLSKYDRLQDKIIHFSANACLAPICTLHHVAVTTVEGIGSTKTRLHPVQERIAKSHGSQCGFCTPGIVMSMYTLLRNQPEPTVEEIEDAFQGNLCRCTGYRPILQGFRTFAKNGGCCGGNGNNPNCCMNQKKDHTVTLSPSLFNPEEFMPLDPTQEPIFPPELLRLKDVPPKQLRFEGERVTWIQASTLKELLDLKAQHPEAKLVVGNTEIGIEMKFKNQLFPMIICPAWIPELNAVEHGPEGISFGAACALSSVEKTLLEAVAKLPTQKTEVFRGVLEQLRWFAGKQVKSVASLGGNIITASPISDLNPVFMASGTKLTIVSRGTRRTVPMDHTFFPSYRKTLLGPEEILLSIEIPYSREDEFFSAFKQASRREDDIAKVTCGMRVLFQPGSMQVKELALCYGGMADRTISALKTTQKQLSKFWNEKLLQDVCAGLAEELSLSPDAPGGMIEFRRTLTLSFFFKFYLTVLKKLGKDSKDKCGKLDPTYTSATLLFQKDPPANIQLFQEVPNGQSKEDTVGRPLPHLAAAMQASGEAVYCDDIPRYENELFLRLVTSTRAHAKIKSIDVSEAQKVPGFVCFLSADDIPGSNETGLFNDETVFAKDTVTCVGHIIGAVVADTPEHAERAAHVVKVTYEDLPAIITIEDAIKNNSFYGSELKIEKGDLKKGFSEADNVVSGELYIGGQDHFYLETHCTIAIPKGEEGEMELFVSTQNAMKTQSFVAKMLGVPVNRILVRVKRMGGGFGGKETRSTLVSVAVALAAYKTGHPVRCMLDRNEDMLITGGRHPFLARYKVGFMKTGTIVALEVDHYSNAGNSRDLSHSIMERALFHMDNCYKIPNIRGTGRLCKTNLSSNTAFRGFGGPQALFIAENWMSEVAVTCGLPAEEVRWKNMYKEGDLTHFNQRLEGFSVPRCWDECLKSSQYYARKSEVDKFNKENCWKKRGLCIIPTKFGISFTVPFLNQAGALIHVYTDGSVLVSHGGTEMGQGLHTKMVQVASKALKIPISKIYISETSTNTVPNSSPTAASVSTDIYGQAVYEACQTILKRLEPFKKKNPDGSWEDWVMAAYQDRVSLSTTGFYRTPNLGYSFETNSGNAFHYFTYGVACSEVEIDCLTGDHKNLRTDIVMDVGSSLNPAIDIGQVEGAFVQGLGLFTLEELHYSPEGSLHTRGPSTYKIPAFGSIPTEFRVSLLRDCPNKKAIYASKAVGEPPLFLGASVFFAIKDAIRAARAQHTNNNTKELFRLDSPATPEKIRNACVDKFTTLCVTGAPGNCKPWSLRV

Xanthine dehydrogenase/oxidase (Rattus norvegicus, UniProt P22985), sequence (P22985 whole entry): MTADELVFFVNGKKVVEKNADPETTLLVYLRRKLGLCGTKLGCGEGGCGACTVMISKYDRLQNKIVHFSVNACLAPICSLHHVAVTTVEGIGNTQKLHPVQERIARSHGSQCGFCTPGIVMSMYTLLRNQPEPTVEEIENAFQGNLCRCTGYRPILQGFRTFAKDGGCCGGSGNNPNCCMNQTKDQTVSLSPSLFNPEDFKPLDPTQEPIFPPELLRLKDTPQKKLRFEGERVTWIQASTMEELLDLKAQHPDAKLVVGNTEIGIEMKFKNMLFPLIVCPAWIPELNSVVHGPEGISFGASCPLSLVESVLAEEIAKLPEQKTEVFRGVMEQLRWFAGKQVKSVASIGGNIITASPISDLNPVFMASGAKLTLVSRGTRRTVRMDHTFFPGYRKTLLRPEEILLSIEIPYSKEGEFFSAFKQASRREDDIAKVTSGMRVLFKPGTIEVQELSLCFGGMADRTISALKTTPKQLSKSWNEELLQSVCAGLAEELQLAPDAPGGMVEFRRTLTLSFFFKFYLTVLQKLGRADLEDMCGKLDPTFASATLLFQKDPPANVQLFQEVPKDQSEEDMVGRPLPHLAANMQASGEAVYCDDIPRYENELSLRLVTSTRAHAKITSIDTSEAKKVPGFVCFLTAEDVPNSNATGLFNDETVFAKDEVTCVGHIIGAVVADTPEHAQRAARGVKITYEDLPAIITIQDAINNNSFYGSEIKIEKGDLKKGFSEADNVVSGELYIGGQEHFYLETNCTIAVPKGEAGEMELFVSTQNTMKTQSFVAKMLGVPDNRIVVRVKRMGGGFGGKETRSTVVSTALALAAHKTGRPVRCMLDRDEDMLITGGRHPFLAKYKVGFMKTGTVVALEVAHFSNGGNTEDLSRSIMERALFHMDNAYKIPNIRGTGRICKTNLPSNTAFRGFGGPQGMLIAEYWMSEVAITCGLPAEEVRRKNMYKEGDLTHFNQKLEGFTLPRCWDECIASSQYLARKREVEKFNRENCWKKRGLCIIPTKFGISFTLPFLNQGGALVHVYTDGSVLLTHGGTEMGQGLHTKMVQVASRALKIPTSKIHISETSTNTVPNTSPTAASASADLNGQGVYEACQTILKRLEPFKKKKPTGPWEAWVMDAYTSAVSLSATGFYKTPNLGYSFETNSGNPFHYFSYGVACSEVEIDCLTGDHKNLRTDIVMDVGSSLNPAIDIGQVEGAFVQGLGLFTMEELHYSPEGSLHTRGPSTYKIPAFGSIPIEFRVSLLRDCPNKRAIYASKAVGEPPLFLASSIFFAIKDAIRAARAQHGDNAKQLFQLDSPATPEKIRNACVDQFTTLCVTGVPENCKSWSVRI

Compound: Cc1cc(=O)n2nc(COc3ccc(Cl)cc3)sc2n1
- IC50 [1]: 449 nM
- IC50 [2]: 423 nM
- IC50 [3]: 461 nM

Compound: COc1ccc(OCc2nn3c(=O)cc(C)nc3s2)cc1
- IC50 [1]: 289 nM
- IC50 [2]: 269 nM
- IC50 [3]: 269 nM

Compound: Cc1cc(=O)n2nc(COc3ccccc3Br)sc2n1
- IC50 [1]: 413 nM
- IC50 [3]: 603 nM

Compound: Cc1cc(=O)n2nc(COc3ccccc3C)sc2n1
- IC50 [1]: 362 nM
- IC50 [2]: 346 nM
- IC50 [3]: 326 nM

Compound: Cc1cc(=O)n2nc(COc3ccccc3Cl)sc2n1
- IC50 [1]: 1830 nM
- IC50 [2]: 1820 nM
- IC50 [3]: 1650 nM

Compound: Cc1cc(=O)n2nc(COc3ccc(Cl)c(C)c3)sc2n1
- IC50 [1]: 623 nM
- IC50 [2]: 596 nM
- IC50 [3]: 634 nM

Compound: Cc1cccc(OCc2nn3c(=O)cc(C)nc3s2)c1
- IC50 [1]: 1070 nM
- IC50 [2]: 1110 nM
- IC50 [3]: 1030 nM

Compound: Cc1cc(=O)n2nc(COc3ccc(F)cc3)sc2n1
- IC50 [2]: 2240 nM

Compound: Cc1cc(=O)n2nc(COc3ccc([N+](=O)[O-])cc3)sc2n1
- IC50 [1]: 2030 nM
- IC50 [3]: 2500 nM

Compound: Cc1ccc(OCc2nn3c(=O)cc(C)nc3s2)c(C)c1
- IC50 [1]: 1760 nM
- IC50 [2]: 1730 nM
- IC50 [3]: 1800 nM

Compound: Cc1cc(=O)n2nc(COc3ccccc3F)sc2n1
- IC50 [1]: 590 nM

Compound: Cc1ccc(OCc2nn3c(=O)cc(C)nc3s2)cc1
- IC50 [1]: 1020 nM
- IC50 [2]: 834 nM

Compound: Cc1cc(=O)n2nc(COc3cccc(Cl)c3)sc2n1
- IC50 [1]: 6180 nM

Compound: Cc1cc(=O)n2nc(COc3cccc(Br)c3)sc2n1
- IC50 [1]: 2560 nM

Compound: Cc1cc(=O)n2nc(COc3cccc(F)c3)sc2n1
- IC50 [1]: 1980 nM
- IC50 [2]: 1660 nM

Compound: Cc1cc(=O)n2nc(COc3ccccc3)sc2n1
- IC50 [1]: 555 nM
